Legend:
Assay type in all cases: functional
UACC-62 = test: Growth inhibition of human UACC62 cells incubated for 48 hrs by sulforhodamine B assay; conditions: UACC-62, 48 h
Outline: (§1)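 NCI-60 screen run at NCI. Cells grown in RPMI medium with 5% FBS and 2 mM L-glutamine, plated at 5,000–40,000 cells/well, and preincubated 24 h at 37 °C. Time-zero plates were TCA-fixed. Compounds came from DMSO stocks and were tested at five concentrations from 10^-4 to 10^-8 M for 48 h. Cells were then TCA-fixed, stained with 0.4% SRB, and OD read at 515 nm. GI50 is the concentration giving a 50% reduction in net protein increase versus control.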

OVCAR-5 = test: Growth inhibition of human OVCAR5 cells incubated for 48 hrs by sulforhodamine B assay; conditions: OVCAR-5, 48 h
Outline: (§2)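 NCI-60 screen. Compounds were dosed at five concentrations spanning 10^-4 to 10^-8 M for 48 h at 37 °C. Cells were TCA-fixed, stained with 0.4% SRB and read at 515 nm against time-zero and vehicle controls. GI50 is the concentration giving a 50% reduction in net protein increase.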

HL-60(TB) = test: Growth inhibition of human HL-60(TB) cells incubated for 48 hrs by sulforhodamine B assay; conditions: HL-60, 48 h
Outline: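 Performed at NCI's 60-line screen. Cells grown in RPMI with 5% FBS and 2 mM L-glutamine, plated 5,000–40,000 cells/well and incubated 24 h at 37 °C before compound addition. DMSO stocks were diluted in medium with gentamicin, and five concentrations spanning 10^-4 to 10^-8 M were tested. Exposure was 48 h. Cells were fixed with TCA, stained with SRB, and read at 515 nm. GI50 taken from log dose-response curves as 50% reduction in net protein increase versus control.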

RPMI-8226 = test: Growth inhibition of human RPMI8226 cells incubated for 48 hrs by sulforhodamine B assay; conditions: RPMI-8226, 48 h; outline: as §2
UACC-257 = test: Growth inhibition of human UACC257 cells incubated for 48 hrs by sulforhodamine B assay; conditions: UACC-257, 48 h; outline: as §1
HCT-15 = test: Growth inhibition of human HCT15 cells incubated for 48 hrs by sulforhodamine B assay; conditions: HCT-15, 48 h; outline: as §2
SN12C = test: Growth inhibition of human SN12C cells incubated for 48 hrs by sulforhodamine B assay; outline: as §2
SK-OV-3 = test: Growth inhibition of human SKOV3 cells incubated for 48 hrs by sulforhodamine B assay; conditions: SK-OV-3, 48 h; outline: as §2
SF-295 = test: Growth inhibition of human SF295 cells incubated for 48 hrs by sulforhodamine B assay; conditions: SF-295, 48 h; outline: as §2
U-251 = test: Growth inhibition of human U251 cells incubated for 48 hrs by sulforhodamine B assay; conditions: U-251, 48 h; outline: as §1
Malme-3M = test: Growth inhibition of human MALME-3M cells incubated for 48 hrs by sulforhodamine B assay; outline: as §2
HOP-92 = test: Growth inhibition of human HOP92 cells incubated for 48 hrs by sulforhodamine B assay; conditions: HOP-92, 48 h; outline: as §2
OVCAR-8 = test: Growth inhibition of human OVCAR8 cells incubated for 48 hrs by sulforhodamine B assay; conditions: OVCAR-8, 48 h; outline: as §2
A549 = test: Growth inhibition of human A549/ATCC cells incubated for 48 hrs by sulforhodamine B assay; conditions: A549, 48 h; outline: as §2
KM12 = test: Growth inhibition of human KM12 cells incubated for 48 hrs by sulforhodamine B assay; conditions: KM12, 48 h; outline: as §2
HT-29 = test: Growth inhibition of human HT-29 cells incubated for 48 hrs by sulforhodamine B assay; conditions: HT-29, 48 h; outline: as §2
UO-31 = test: Growth inhibition of human UO31 cells incubated for 48 hrs by sulforhodamine B assay; conditions: UO-31, 48 h; outline: as §1
SK-MEL-28 = test: Growth inhibition of human SK-MEL-28 cells incubated for 48 hrs by sulforhodamine B assay; conditions: SK-MEL-28, 48 h; outline: as §2
NCI/ADR-RES = test: Growth inhibition of human NCI/ADR-RES cells incubated for 48 hrs by sulforhodamine B assay; outline: as §2
SF-539 = test: Growth inhibition of human SF539 cells incubated for 48 hrs by sulforhodamine B assay; conditions: SF-539, 48 h; outline: as §2
HCT-116 = test: Growth inhibition of human HCT116 cells incubated for 48 hrs by sulforhodamine B assay; conditions: HCT-116, 48 h; outline: as §2
NCI-H23 = test: Growth inhibition of human NCI-H23 cells incubated for 48 hrs by sulforhodamine B assay; conditions: NCI-H23, 48 h; outline: as §2
SNB-19 = test: Growth inhibition of human SNB19 cells incubated for 48 hrs by sulforhodamine B assay; conditions: SNB-19, 48 h; outline: as §1
K562 = test: Growth inhibition of human K562 cells incubated for 48 hrs by sulforhodamine B assay; conditions: K562, 48 h; outline: as §2
NCI-H226 = test: Growth inhibition of human NCI-H226 cells incubated for 48 hrs by sulforhodamine B assay; conditions: NCI-H226, 48 h; outline: as §2
SF-268 = test: Growth inhibition of human SF268 cells incubated for 48 hrs by sulforhodamine B assay; conditions: SF-268, 48 h; outline: as §2
LOX IMVI = test: Growth inhibition of human LOXIMVI cells incubated for 48 hrs by sulforhodamine B assay; outline: as §2
NCI-H460 = test: Growth inhibition of human NCI-H460 cells incubated for 48 hrs by sulforhodamine B assay; conditions: NCI-H460, 48 h; outline: as §2
[1] = Cytotoxicity against human M9-ENL1 cells assessed as reduction in cell viability by trypan blue staining-based assay
Outline: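 M9-ENL1 AML cells (MLL-ENL-transduced human blood cells) plated at 10^6 cells/mL in alpha-MEM with 5% human plasma, 20% FBS, SCF, IL-3, IL-7 and FLT3. Drug diluted from DMSO stock into PBS, final DMSO ≤0.5%. After 24 h exposure, dead cells assessed by trypan blue and by flow cytometry (Annexin V/PI or Annexin V/7-AAD). Viability normalized to vehicle; EC50 from dose-response curves; triplicate.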

RXF 393 = test: Growth inhibition of human RXF393 cells incubated for 48 hrs by sulforhodamine B assay; conditions: RXF 393, 48 h; outline: as §2
MOLT-4 = test: Growth inhibition of human MOLT4 cells incubated for 48 hrs by sulforhodamine B assay; conditions: MOLT-4, 48 h; outline: as §2
HCC 2998 = test: Growth inhibition of human HCC2998 cells incubated for 48 hrs by sulforhodamine B assay; conditions: HCC 2998, 48 h; outline: as §2
NCI-H322M = test: Growth inhibition of human NCI-H322M cells incubated for 48 hrs by sulforhodamine B assay; outline: as §2
MCF7 = test: Growth inhibition of human MCF7 cells incubated for 48 hrs by sulforhodamine B assay; conditions: MCF7, 48 h; outline: as §2
CCRF-CEM = test: Growth inhibition of human CCRF-CEM cells incubated for 48 hrs by sulforhodamine B assay; outline: as §2
A498 = test: Growth inhibition of human A498 cells incubated for 48 hrs by sulforhodamine B assay; conditions: A498, 48 h; outline: as §2
NCI-H522 = test: Growth inhibition of human NCI-H522 cells incubated for 48 hrs by sulforhodamine B assay; conditions: NCI-H522, 48 h; outline: as §2

Compound	GI50 (UACC-62)	GI50 (OVCAR-5)	GI50 (HL-60(TB))	GI50 (RPMI-8226)	GI50 (UACC-257)	GI50 (HCT-15)	GI50 (SN12C)	GI50 (SK-OV-3)	GI50 (SF-295)	GI50 (U-251)	GI50 (Malme-3M)	GI50 (HOP-92)	GI50 (OVCAR-8)	GI50 (A549)	GI50 (KM12)	GI50 (HT-29)	GI50 (UO-31)	GI50 (SK-MEL-28)	GI50 (NCI/ADR-RES)	GI50 (SF-539)	also measured
C=C1C(=O)O[C@@H]2[C@H]3O[C@]3(C)CC/C=C(/COC(=O)/C=C/c3c[nH]c4ccccc34)CC[C@@H]12	170 nM	310 nM	250 nM	30 nM	350 nM	180 nM	190 nM	1880 nM	1620 nM	210 nM	280 nM	150 nM	190 nM	1270 nM	400 nM	190 nM	150 nM	330 nM	350 nM	260 nM	GI50 (HCT-116): 180 nM; GI50 (NCI-H23): 1250 nM; GI50 (SNB-19): 640 nM; GI50 (K562): 270 nM; GI50 (NCI-H226): 230 nM; GI50 (SF-268): 220 nM; GI50 (LOX IMVI): 50 nM; GI50 (NCI-H460): 1010 nM; EC50 [1]: 700 nM; GI50 (RXF 393): 170 nM; GI50 (MOLT-4): 300 nM; GI50 (HCC 2998): 270 nM; GI50 (NCI-H322M): 1730 nM; GI50 (MCF7): 220 nM; GI50 (CCRF-CEM): 70 nM; GI50 (A498): 270 nM; GI50 (NCI-H522): 180 nM
C=C1C(=O)O[C@@H]2[C@H]3O[C@]3(C)CC/C=C(/COC(=O)c3c[nH]c4ccccc34)CC[C@@H]12	180 nM	400 nM	270 nM	40 nM	360 nM	250 nM	230 nM	2240 nM	1940 nM	610 nM	320 nM	160 nM	280 nM	1500 nM	470 nM	240 nM	160 nM	360 nM	390 nM	260 nM	GI50 (HCT-116): 190 nM; GI50 (NCI-H23): 1630 nM; GI50 (SNB-19): 1300 nM; GI50 (K562): 270 nM; GI50 (NCI-H226): 440 nM; GI50 (SF-268): 290 nM; GI50 (LOX IMVI): 40 nM; GI50 (NCI-H460): 1100 nM; EC50 [1]: 1900 nM; GI50 (RXF 393): 190 nM; GI50 (MOLT-4): 280 nM; GI50 (HCC 2998): 320 nM; GI50 (NCI-H322M): 1850 nM; GI50 (MCF7): 260 nM; GI50 (CCRF-CEM): 50 nM; GI50 (A498): 260 nM; GI50 (NCI-H522): 190 nM
CN(C)CC1C(=O)O[C@@H]2[C@H]3O[C@]3(C)CC/C=C(/COC(=O)c3cc4ccccc4[nH]3)CC[C@@H]12.O=C(O)/C=C/C(=O)O (stereo partly drawn)	1650 nM	2380 nM	240 nM	280 nM	1470 nM	290 nM	2210 nM	2190 nM	3950 nM	2610 nM	2010 nM	1400 nM	1680 nM	2440 nM	2240 nM	430 nM	520 nM	2210 nM	1420 nM	2510 nM	GI50 (HCT-116): 290 nM; GI50 (NCI-H23): 1960 nM; GI50 (SNB-19): 11900 nM; GI50 (K562): 630 nM; GI50 (NCI-H226): 1980 nM; GI50 (SF-268): 1480 nM; GI50 (LOX IMVI): 170 nM; GI50 (NCI-H460): 5850 nM; EC50 [1]: 2800 nM; GI50 (RXF 393): 1140 nM; GI50 (MOLT-4): 1510 nM; GI50 (HCC 2998): 1720 nM; GI50 (NCI-H322M): 10800 nM; GI50 (MCF7): 610 nM; GI50 (CCRF-CEM): 320 nM; GI50 (A498): 13100 nM; GI50 (NCI-H522): 1220 nM
C=C1C(=O)O[C@@H]2[C@H]3O[C@]3(C)CC/C=C(/COC(=O)CCCc3c[nH]c4ccccc34)CC[C@@H]12	1840 nM	1890 nM	1630 nM	2310 nM	2030 nM	1610 nM	1900 nM	17300 nM	5690 nM	1950 nM	1790 nM	1680 nM	3380 nM	5470 nM	1890 nM	1710 nM	1410 nM	1700 nM	2900 nM	1630 nM	GI50 (HCT-116): 960 nM; GI50 (NCI-H23): 1720 nM; GI50 (SNB-19): 2590 nM; GI50 (K562): 2600 nM; GI50 (NCI-H226): 2040 nM; GI50 (SF-268): 1690 nM; GI50 (LOX IMVI): 1550 nM; GI50 (NCI-H460): 4540 nM; EC50 [1]: 2000 nM; GI50 (RXF 393): 1460 nM; GI50 (MOLT-4): 1530 nM; GI50 (HCC 2998): 1790 nM; GI50 (NCI-H322M): 13800 nM; GI50 (MCF7): 1420 nM; GI50 (CCRF-CEM): 750 nM; GI50 (A498): 11900 nM; GI50 (NCI-H522): 1570 nM
